Test results taken from ChEMBL document CHEMBL1125344, “(Pyridylcyanomethyl)piperazines as orally active PAF antagonists” (J Med Chem, 1992).

Columns and labels:
[1] = molecular target: Platelet-activating factor receptor (Mus musculus) (UniProt Q62035); experiment: Oral dose required to inhibit PAF-induced mortality (PAF-Antagonistic activity)in mice by 50%.; type: functional; conditions: Mus sp.
Method in brief: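 Male Swiss mice, 22-26 g, in groups of 10. Compound or saline given po (20 mL/kg) 60 min before C18-PAF 100 µg/kg plus propranolol 1 mg/kg by tail vein. ID50 from percent inhibition of mortality versus controls.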

[2] = molecular target: Platelet-activating factor receptor (Rattus norvegicus) (UniProt P46002); experiment: In vivo dose administered intravenously to inhibit PAF-induced hypotension (PAF-Antagonistic activity) in normotensive rats by 57%.; type: functional, organism-based
[3] = molecular target: Platelet-activating factor receptor (Rattus norvegicus) (UniProt P46002); experiment: In vivo dose administered intravenously to inhibit PAF-induced hypotension (PAF-Antagonistic activity) in normotensive rats by 56%.; type: functional, organism-based
Method in brief: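 Male Sprague-Dawley rats, 180-220 g, anesthetized with sodium pentobarbital ip; blood pressure recorded from left carotid artery. Compound given iv in saline (1 mL/kg) via femoral vein 3 min before PAF 0.5 μg/kg iv; initial dose 5 mg/kg. Percentage inhibition of PAF-induced hypotension calculated versus vehicle-treated controls.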

Platelet-activating factor receptor (Rattus norvegicus), sequence (P46002 whole entry): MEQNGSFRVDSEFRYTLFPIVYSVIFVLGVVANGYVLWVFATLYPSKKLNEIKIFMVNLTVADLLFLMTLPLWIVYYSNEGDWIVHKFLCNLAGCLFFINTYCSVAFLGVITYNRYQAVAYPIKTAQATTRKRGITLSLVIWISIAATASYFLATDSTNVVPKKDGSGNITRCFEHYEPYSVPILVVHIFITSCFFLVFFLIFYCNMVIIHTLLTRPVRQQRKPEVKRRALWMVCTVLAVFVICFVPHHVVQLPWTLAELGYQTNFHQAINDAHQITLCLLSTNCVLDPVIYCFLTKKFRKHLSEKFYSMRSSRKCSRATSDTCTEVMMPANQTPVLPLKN
Platelet-activating factor receptor (Mus musculus), sequence (Q62035 whole entry): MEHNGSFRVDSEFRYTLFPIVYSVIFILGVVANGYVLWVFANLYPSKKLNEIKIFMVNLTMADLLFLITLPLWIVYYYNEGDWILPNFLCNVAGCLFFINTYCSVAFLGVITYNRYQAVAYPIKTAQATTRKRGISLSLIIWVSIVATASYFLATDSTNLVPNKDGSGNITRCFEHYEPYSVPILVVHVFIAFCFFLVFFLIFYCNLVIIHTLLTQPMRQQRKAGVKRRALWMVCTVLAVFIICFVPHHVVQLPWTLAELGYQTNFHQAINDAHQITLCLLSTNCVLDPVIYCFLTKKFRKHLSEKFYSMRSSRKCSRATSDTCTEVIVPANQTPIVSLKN

Row | ID50 [2] | SMILES | ID50 [1] | ID50 [3]
1 | 5 mg/kg | N#CC(c1cccnc1)N1CCN(C(=O)CCCc2ccccc2)CC1 (stereo not drawn) | 50 mg/kg | –
2 | – | N#CC(c1cccnc1)N1CCN(C(=O)Cc2ccc3ccccc3c2)CC1 (stereo not drawn) | – | 5 mg/kg
